From ChEMBL document CHEMBL2434874, “Synthesis and antiproliferative activity of benzofuran-based analogs of cercosporamide against non-small cell lung cancer cell lines” (Eur J Med Chem, 2013)

Experiments:
[1] = Cytotoxicity against human NSCLC-N6 cells expressing mutant p53 by MTT assay; assay type: functional, cell-based
Method in brief: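 Cells grown in RPMI 1640 and seeded in 96-well plates (NSCLC-N6 at 10⁵ cells/mL). Cells exposed to drug continuously. Growth measured colorimetrically by mitochondrial reduction of MTT to formazan, with solubilized formazan read at 570 nm. Eight replicates per concentration; control growth from 8 determinations.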

A549 = experiment: Cytotoxicity against human A549 cells expressing wild type p53 by MTT assay; assay type: functional, cell-based
[2] = Homo sapiens, NSCLC-N6, read-out: IC50
[3] = Homo sapiens, A549, read-out: IC50

SMILES	IC50 [1, 2] [µM]	IC50 (A549; [3]) [µM]	IC50 ([1]; nsclc-n6)	IC50 (A549; a549)
COc1cc(OC)c2c(C)c(C(N)=O)oc2c1C(N)=O	22.6	39.4		
COc1cc(OC)c2c(C)c(C=O)oc2c1			Not Active	Not Active
COc1cc(OC)c2c(C)c(C=O)oc2c1Br		49.5	Not Active	
COc1cc(OC)c2c(C)c(C=O)oc2c1C#N			Not Active	Not Active
COc1cc(OC)c2c(C)c(C=O)oc2c1C(N)=O	44.4	63.8		
Cc1c(C=O)oc2c(C(N)=O)c(O)cc(O)c12	60.8	108		
CCOC(=O)c1oc2cc(OCc3ccccc3)cc(OCc3ccccc3)c2c1C	> 72	> 72		
Cc1c(C=O)oc2cc(OCc3ccccc3)cc(OCc3ccccc3)c12	> 80.6	> 80.6		
CCOC(=O)c1oc2cc(O)cc(O)c2c1C	65.6	68.6		
Cc1c(C=O)oc2cc(O)cc(O)c12			Not Active	Not Active
CCOC(=O)c1oc2c(C(N)=O)c(OCc3ccccc3)cc(OCc3ccccc3)c2c1C	< 7.2	< 7.2		
CCOC(=O)c1oc2c(C(N)=O)c(O)cc(O)c2c1C	32.9	24		
CCOC(=O)c1oc2cc(OC)cc(OC)c2c1C			Not Active	Not Active
CCOC(=O)c1oc2c(Br)c(OC)cc(OC)c2c1C	> 87.4	> 87.4		
CCOC(=O)c1oc2c(C#N)c(OC)cc(OC)c2c1C			Not Active	Not Active
CCOC(=O)c1oc2c(C(N)=O)c(OC)cc(OC)c2c1C			Not Active	Not Active
CCCNC(=O)c1oc2c(C(N)=O)c(OC)cc(OC)c2c1C	> 93.6	> 93.6		
COc1cc(OC)c2c(C)c(C(=O)NCc3ccccc3)oc2c1C(N)=O	> 81.4	54.8		
COc1cc(OC)c2c(C)c(C(=O)Nc3ccccc3)oc2c1C(N)=O	< 9.3	< 9.3		
COc1cc(OC)c2c(C)c(C(=O)Nc3ccccn3)oc2c1C(N)=O	> 84.4	> 84.4		
COc1cc(OC)c2c(C)c(C(=O)Nc3ccncc3)oc2c1C(N)=O	< 9.3	< 9.3		
